Laboratory results reported in ChEMBL document CHEMBL5113504, “Discovery of potent benzoxaborole inhibitors against SARS-CoV-2 main and dengue virus proteases” (Eur J Med Chem, 2022).
Activity calls are given as the source filed them. The rule behind the calls is not given here.

Experiments:
HeLa [1] = assay: Cytotoxicity against human HeLa cells expressing luciferase-based DENV-2 protease reporter system assessed as reduction in cell viability by celltiter-blue assay; type: toxicity
Outline: (§1)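 CellTiter-Blue viability in HeLa reporter cells or Huh-7 cells, on plates run in parallel with the reporter or titer-reduction assay under the same treatment; each concentration in triplicate.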

[2] = biological target: Genome polyprotein (dengue virus type 2) (UniProt P29990); assay: Inhibition of full length DENV2 NS2B-NS3 protease in human HeLa cells expressing luciferase reporter gene at 12.5 uM incubated for 24 hrs by luminescence analysis relative to control; type: cell-based
Outline: (§2)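 Stable DENV2pro reporter HeLa cells seeded at 2×10^4 per well and dosed immediately; 24 h at 37 °C, lysed 15 min, coelenterazine (2.75 μM in PBS) injected, luminescence read 5 s. Triplicates; % inhibition vs untreated cells; EC50 by 4-parameter fit with cell-free background subtraction.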

dengue virus type 2 = assay: Antiviral activity against Dengue virus serotype 2 infected in Huh-7 cells assessed as reduction in virus titer at 12.5 uM incubated for 48 hrs followed by infection of Vero E6 cells with supernatant and measured after 7 days by crystal violet staining based analysis relative to control; type: functional; set-up: scale not given: the % may be the effect or the level left; conditions: time 9 day
Outline: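 Huh-7 cells (1×10^4/well, overnight) infected with DENV-2 at MOI 1 for 2 h, medium changed, compound added; 48 h, triplicate supernatants pooled. Titer by plaque assay: Vero E6 infected 1 h with 10^-1 to 10^-6 dilutions, plaque medium 7 days, formaldehyde-fixed, crystal violet stained, plaques counted.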

HeLa [3] = assay: Cytotoxicity against human HeLa cells expressing renilla luciferase reporter construct assessed as reduction in cell viability at 12.5 uM by luciferase based analysis; type: toxicity
Genome polyprotein [4] = biological target: T1, Genome polyprotein (dengue virus type 2, UniProt P29990); assay: Chemical stability of the compound in DENV2 NS2B-NS3 protease assay buffer assessed as DENV2 NS2B-NS3 protease-mediated amide bond cleavage by measuring reduction in AUC at 100 uM measured after 8 hrs by HPLC analysis; type: ADME; conditions: dengue virus type 2, buffer
Outline: (§3)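 Compound incubated with isolated protease (SARS-CoV-2 Mpro or DENV-2 protease) in that enzyme's assay buffer for 8 h; remaining compound quantified by HPLC with UV/Vis detection (peak AUC).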

[5] = biological target: Replicase polyprotein 1ab (Severe acute respiratory syndrome coronavirus 2) (UniProt P0DTD1); assay: Reversible inhibition of C-terminal His tagged SARS CoV-2 main protease transfected in Escherichia coli BL21 (DE3) at 100 uM preincubated for 2 hrs followed by dilution to 3 uM and substrate addition measured after 15 mins by fluorimetric assay; conditions: time 135.0 min
Huh-7 = assay: Cytotoxicity against human Huh-7 cells infected with Dengue virus serotype 2 assessed as reduction in cell viability by celltiter-blue assay; type: toxicity, cell-based; outline: as §1
[6] = Permeability of compound in PBS at pH 7.4 measured after 5 hrs by HPLC-UV based PAMPA assay; type: ADME; conditions: pH 7.4, 5 h
[7] = biological target: Replicase polyprotein 1ab (Severe acute respiratory syndrome coronavirus 2) (UniProt P0DTD1); assay: (§4) Inhibition of C-terminal His tagged SARS CoV-2 main protease transfected in Escherichia coli BL21 (DE3) using 2-Abz-Ser-AlaVal-Leu-Gln-Ser-Gly-Tyr(3-NO2)-Arg-OH as substrate at 50 uM preincubated for 15 mins followed by substrate addition and measured after 15 mins by FRET assay relative to control; conditions: time 30.0 min
[8] = biological target: Replicase polyprotein 1ab (Severe acute respiratory syndrome coronavirus 2) (UniProt P0DTD1); assay: as §4, with “Potency index, ratio of boceprevir IC50 to test compound IC50 for inhibition” for “Inhibition”, “substrate” for “substrate at 50 uM”, “assay” for “assay relative to control”; conditions: time 30.0 min
[9] = biological target: T2, Replicase polyprotein 1ab (Severe acute respiratory syndrome coronavirus 2, UniProt P0DTD1); assay: Chemical stability of the compound in SARS-CoV-2 main protease assay buffer assessed as SARS-CoV-2 main protease-mediated amide bond cleavage at 100 uM measured after 8 hrs by HPLC based UV-Vis analysis; type: ADME; conditions: severe acute respiratory syndrome coronavirus 2, buffer; outline: as §3
[10] = biological target: T2, Replicase polyprotein 1ab; assay: Inhibition of C-terminal His tagged SARS CoV-2 main protease transfected in Escherichia coli BL21 (DE3) using 2-Abz-Ser-AlaVal-Leu-Gln-Ser-Gly-Tyr(3-NO2)-Arg-OH as substrate preincubated for 15 mins followed by substrate addition and measured after 15 mins by FRET assay
[11] = biological target: Replicase polyprotein 1ab (Severe acute respiratory syndrome coronavirus 2) (UniProt P0DTD1); assay: […] inhibition of C-terminal His tagged SARS CoV-2 main protease transfected in Escherichia coli BL21 (DE3) assessed as decrease in Vmax with constant Km using varying concentrations of 2-Abz-Ser-AlaVal-Leu-Gln-Ser-Gly-Tyr(3-NO2)-Arg-OH as substrate by Michaelis-Menten analysis
[12] = biological target: T2, Replicase polyprotein 1ab; assay: Inhibition of C-terminal His tagged SARS CoV-2 main protease transfected in Escherichia coli BL21 (DE3) assessed as inhibition constant by Michaelis-Menten analysis
[13] = biological target: Replicase polyprotein 1ab (Severe acute respiratory syndrome coronavirus 2) (UniProt P0DTD1); assay: Inhibition of C-terminal His tagged SARS CoV-2 main protease transfected in Escherichia coli BL21 (DE3) at 50 uM incubated in presence of DTT
Outline: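 Mpro fluorogenic inhibition assay repeated with 1 mM DTT added to the assay buffer.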

Genome polyprotein [14] = biological target: T1, Genome polyprotein; assay: Inhibition of full length DENV2 NS2B-NS3 protease in human HeLa cells expressing luciferase reporter gene incubated for 24 hrs by luminescence analysis; type: cell-based; outline: as §2
Trypsin = Trypsin (Homo sapiens, UniProt P07477+P07478+P35030); assay: Inhibition of trypsin (unknown origin) using Boc-Val-Pro-Arg-AMC as substrate assessed as enzymatic cleavage preincubated for 15 mins followed by substrate addition and measured after 15 mins by Continuous fluorimetric assay; type: protein assay

Compound	CC50 (HeLa [1]) [µM]	inhibition [2] [%]	Activity (dengue virus type 2) [%]	Activity (HeLa [3])	Stability (Genome polyprotein [4])	inhibition [5]	Activity (Huh-7)	permeability [6]	inhibition [7] [%]	Ratio IC50 [8]	Stability [9]	IC50 [10] [µM]	inhibition [11]	Ki [12] [µM]	inhibition [13]	EC50 (Genome polyprotein [14]) [nM]	IC50 (Trypsin) [µM]
O=C(Nc1ccc2c(c1)B(O)OC2)c1cccc(OCc2ccccc2)c1	55.2	81.2	67.4	Non-Toxic	Stable	Active	Non-Toxic	Permeable	99.6	3	Stable	6.1	Active	6.2	Active	2400	–
N=C(N)Nc1ccc(C(=O)Nc2ccc3c(c2)B(O)OC3)cc1	> 200	23	–	Non-Toxic	–	–	–	–	87.4	–	Stable	13.9	–	–	Active	–	61.4
